Laboratory results as given in ChEMBL document CHEMBL2331229, “Extracellular signal-regulated kinases (ERK) inhibitors from Aristolochia yunnanensis” (J Nat Prod, 2013).
Active and inactive are the calls of the source. No cut-off for these calls is given here.

Key:
[1] = target: c-Jun N-terminal kinase, JNK (Homo sapiens) (UniProt P45983+P53779+P45984); assay: Inhibition of JNK phosphorylation in human HeLa cells at 20 uM after 3 hrs by Western blotting analysis; assay type: cell-based
Procedure, shortened: (§1)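 HeLa cells exposed to 20 μM compound for 3 h. Lysed in Tris pH 7.4/NaCl/NP-40/deoxycholate/SDS buffer with protease and phosphatase inhibitors, protein by BCA. Then 20 μg protein on 8–10% SDS-PAGE, transferred to nitrocellulose and blocked with 5% milk. Primary antibodies overnight at 4 °C, detection by chemiluminescence. Phospho-ERK1/2, -JNK and -p38 quantified by densitometry (n = 3, ANOVA).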

[2] = target: T1, Mitogen-activated protein kinase; ERK1/ERK2 (Homo sapiens) (UniProt P27361+P28482); assay: Inhibition of ERK1/2 phosphorylation in human HeLa cells after 3 hrs by Western blotting analysis; assay type: cell-based
Procedure, shortened: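 HeLa cells exposed to compound at indicated concentrations (2.5 to 40 μM range) for 3 h, with PD98059 as positive control. Lysate protein (20 μg) was run on SDS-PAGE and Western blotted for phospho-ERK1/2. Blots were quantified by densitometry (n = 3, ANOVA).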

[3] = target: MAP kinase p38 (Homo sapiens) (UniProt O15264+Q15759+Q16539+P53778); assay: Inhibition of p38 phosphorylation in human HeLa cells at 20 uM after 3 hrs by Western blotting analysis; assay type: cell-based; procedure, shortened: as §1
[4] = target: T1, Mitogen-activated protein kinase; ERK1/ERK2 (Homo sapiens); assay: Inhibition of ERK1/2 phosphorylation in human HeLa cells at 20 uM after 3 hrs by Western blotting analysis; assay type: cell-based; procedure, shortened: as §1
[5] = system: HeLa; assay: Cytotoxicity against human HeLa cells assessed as decrease in cell viability at 50 uM after 48 hrs by WST-8-based colorimetric assay; assay type: functional
Procedure, shortened: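 HeLa cells in 96-well plates given 50 μM compound for 48 h. Viability read with CCK-8: phenol red-free DMEM containing 10% WST-8 added, 1 h at 37 °C, then OD at 450 nm. Computed from the mean of three wells (n = 3, ANOVA).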

T1 sequence (P27361 whole entry, looked up): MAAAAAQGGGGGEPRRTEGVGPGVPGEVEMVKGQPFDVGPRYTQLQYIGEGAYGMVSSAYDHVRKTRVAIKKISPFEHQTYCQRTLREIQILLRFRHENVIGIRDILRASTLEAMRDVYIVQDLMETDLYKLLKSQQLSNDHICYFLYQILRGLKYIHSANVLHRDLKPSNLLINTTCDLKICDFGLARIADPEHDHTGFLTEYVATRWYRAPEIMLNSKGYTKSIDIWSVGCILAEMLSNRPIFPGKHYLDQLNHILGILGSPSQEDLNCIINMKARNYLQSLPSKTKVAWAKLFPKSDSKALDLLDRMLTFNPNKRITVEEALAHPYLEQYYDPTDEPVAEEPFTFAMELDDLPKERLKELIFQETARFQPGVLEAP
T1 sequence (P28482 whole entry, looked up): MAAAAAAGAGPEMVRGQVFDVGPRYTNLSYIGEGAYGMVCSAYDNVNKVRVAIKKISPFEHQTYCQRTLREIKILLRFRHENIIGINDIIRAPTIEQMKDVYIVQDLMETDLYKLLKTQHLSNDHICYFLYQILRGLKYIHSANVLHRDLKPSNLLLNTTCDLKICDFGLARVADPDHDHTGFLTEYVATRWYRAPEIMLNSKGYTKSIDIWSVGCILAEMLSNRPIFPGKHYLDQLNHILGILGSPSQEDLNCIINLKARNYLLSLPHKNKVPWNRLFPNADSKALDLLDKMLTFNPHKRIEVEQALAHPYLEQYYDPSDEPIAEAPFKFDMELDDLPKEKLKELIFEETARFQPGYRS

Structure (SMILES)	inhibition [1]	inhibition [2]	inhibition [3]	inhibition [4]	Activity [5]
C/C1=C\CCC2=C[C@H](C/C(C)=C/CC1)OC2=O	inactive	Dose-dependent effect	inactive	–	–
C/C1=C\CCC2=CC(O)(C/C(C)=C/CC1)OC2=O (racemic)	inactive	–	inactive	Active	inactive
C=C(C)[C@H]1CCC(=C)[C@@H](O)CCC2=C[C@H]1OC2=O	inactive	–	inactive	Active	–
C=C(C)[C@H]1C/C=C(\C)[C@@H](O)CCC2=C[C@H]1OC2=O	–	–	–	–	Active
CC(=O)O[C@H]1/C=C(\C=O)CC/C=C(\C)CC/C=C(\C)C1	–	–	–	–	Active
C/C1=C\CC/C(C=O)=C\[C@@H]2[C@@H](CC1)[C@]2(C)CO	–	–	–	–	Active
COC(=O)[C@]1(C)[C@@H]2/C=C(/C=O)CC/C=C(\C)CC[C@H]21	–	–	–	–	Active
COc1cccc(-c2cc(=O)c3ccccc3o2)c1N	–	–	–	Active	–

Continued, in another order:

inhibition [1]	inhibition [2]	inhibition [3]	inhibition [4]	Structure (SMILES)	Activity [5]
inactive	Dose-dependent effect	inactive	–	C[C@@H]1CC(=O)C=C2CC[C@@H]3[C@@H](C3(C)C)[C@]21C	–
inactive	–	inactive	Active	C=C(C)[C@H]1CC/C(C)=C/CCC2=C[C@H]1OC2=O	–
inactive	–	inactive	Active	C=C(C)[C@H]1CC[C@]2(C)[C@@H]([N+](=O)[O-])CC[C@@]23C(=O)O[C@@H]1[C@@H]3O	–
inactive	–	inactive	Active	C/C1=C\CC/C(C=O)=C\[C@H]2[C@@H](C[C@H]1O)C2(C)C	–
inactive	–	inactive	Active	CC(=O)OC[C@]1(C)[C@@H]2/C=C(/C=O)CC/C=C(\C)CC[C@H]21	–
inactive	–	inactive	Active	C/C1=C\CC/C(C=O)=C\[C@@H]2[C@@H](CC1)C2(C)C	–
inactive	–	inactive	Active	CC1(C)[C@@H]2CC[C@@]3(C)O[C@@H]3CC/C(C=O)=C\[C@@H]21	–
